Source: PubChem BioAssay
TRPC4 agonist: activators of mouse TRPC4 channel; AID 2237; B-score at 10 µM; HEK293 TRPC4beta/mu-opioid, Fluo4 calcium fluorescence; active compounds read high; hit rate 0.49% among 310,000;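 active = B-score above 5 SD of library B-scores, and initial fluorescence ratio not above library mean plus 5 SD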;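 note: positive B-score marks a calcium rise read as TRPC4 activation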
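Incubation: 45 min room-temperature Fluo4 loading, 110 s read / System: HEK293 cells stably co-expressing mouse TRPC4beta and mu-opioid receptor / Signal: Fluo4 fluorescence, kinetic / Control set: buffer (low) and maximal DAMGO (high) / Measure: integrated baseline-normalised fluorescence ratio, converted to per-well B score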
TRPC4 potent: TRPC4 (mouse) allosteric potentiation; Q9QUQ5; HEK293 TRPC4beta/mu-opioid, DAMGO EC20, Fluo-4 Ca2+ flux; active compounds read high; B-score at 10 µM; AID 2227; hit rate 0.42% among 310,000;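 active = B-score of calcium response area above 5 SD of library B-scores, with initial fluorescence ratio within 5 SD of library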;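 note: B-score of integrated fluorescence ratio over time as area under calcium response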
TRPC6 inhibitor: inhibitors of mouse TRPC6 channel | HEK293-TRPC6, membrane potential dye, ACh-evoked depolarization; active compounds read low | B-score at 10 µM | hit rate 1.1% among 310,000;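 active = B-score under library mean minus 3 SD, initial fluorescence not abnormally high, positive integrated signal ratio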;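 note: B-score derived from integrated fluorescence ratio over the kinetic read; more negative B-score means stronger inhibition of depolarization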
Target sequence (Q61143 whole entry, looked up): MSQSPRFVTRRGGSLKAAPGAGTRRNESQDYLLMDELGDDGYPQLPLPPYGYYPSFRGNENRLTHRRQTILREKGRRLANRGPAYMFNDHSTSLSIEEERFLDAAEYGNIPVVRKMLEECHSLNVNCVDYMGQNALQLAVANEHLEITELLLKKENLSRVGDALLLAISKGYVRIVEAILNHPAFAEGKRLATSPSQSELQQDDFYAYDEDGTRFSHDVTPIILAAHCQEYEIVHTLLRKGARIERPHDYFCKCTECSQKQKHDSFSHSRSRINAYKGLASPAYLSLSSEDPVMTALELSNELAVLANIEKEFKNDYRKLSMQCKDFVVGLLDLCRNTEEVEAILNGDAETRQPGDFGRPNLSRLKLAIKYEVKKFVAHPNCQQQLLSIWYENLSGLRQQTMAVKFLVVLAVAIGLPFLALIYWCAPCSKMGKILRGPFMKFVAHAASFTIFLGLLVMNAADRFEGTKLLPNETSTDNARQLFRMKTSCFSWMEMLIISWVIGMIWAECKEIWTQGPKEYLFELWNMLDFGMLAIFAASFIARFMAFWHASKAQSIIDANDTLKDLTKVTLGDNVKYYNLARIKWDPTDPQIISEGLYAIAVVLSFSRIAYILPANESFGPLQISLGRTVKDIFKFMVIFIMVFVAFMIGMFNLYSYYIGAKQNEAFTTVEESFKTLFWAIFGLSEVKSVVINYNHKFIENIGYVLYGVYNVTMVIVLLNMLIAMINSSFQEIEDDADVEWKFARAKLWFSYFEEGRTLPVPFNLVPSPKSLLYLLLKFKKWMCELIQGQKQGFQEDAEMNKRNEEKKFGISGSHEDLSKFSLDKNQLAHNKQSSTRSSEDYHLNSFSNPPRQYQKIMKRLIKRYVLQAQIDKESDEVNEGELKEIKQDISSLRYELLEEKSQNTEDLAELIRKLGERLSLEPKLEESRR
TRPC6 activator: activators of mouse TRPC6 channel; hit rate 0.13% among 310,000; AID 2550; Q61143; B-score at 10 µM; HEK293-TRPC6 membrane potential dye fluorescence; active compounds read high;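 active = B-score of the integrated fluorescence ratio above library mean plus 3 SD, and starting fluorescence ratio within library mean plus 5 SD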;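 note: higher score means more depolarization so channel activation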
TRPC4 inh: blocks the mouse TRPC4 cation channel; Q9QUQ5; HEK293 TRPC4beta/mu-opioid, DAMGO-evoked Fluo4 calcium flux; active compounds read low; B-score at 10 µM; hit rate 0.39% among 300,000; AID 2247;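 active = B-score over 3 SD under the library average, no early fluorescence shift, positive overall ratio signal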
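Assay system: TRPC4beta/mu-opioid receptor HEK293 cell line; compound dosing: single concentration per test compound; detection: Fluo4 Ca2+ flux fluorescence; evaluation: per-well B score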
* hit, by the source's call; i = inactive. In the library only some 2.3% were active in any assay of this set; here they are far more common.

SMILES	TRPC4 agonist	TRPC4 potent	TRPC6 inhibitor	TRPC6 activator	TRPC4 inh
CC(=O)NC(CC(=O)Nc1nc(C)cs1)c1ccccc1 (stereo unspecified)	i	i	i	i	i
O=C(Nc1ccccc1)C1=C[C@H](c2csc3ccccc23)C[C@H](OCc2ccc(CO)cc2)O1	i	14*	i	i	i
CCN(CC)S(=O)(=O)c1ccc(Cl)c(C(=O)OC2CC(C)OC2=O)c1 (stereo unspecified)	i	i	i	i	i
Cc1ccc(S(=O)(=O)Nc2cccc(-c3ccc(N4CCCCCC4)nn3)c2)cc1	i	i	i	i	i
O=C(N/N=C/c1c(O)ccc2ccccc12)c1cccc(C(F)(F)F)c1	i	12*	i	i	i
CN(C)S(=O)(=O)c1ccc(C(=O)Nc2cc3c(cc2C(=O)O)OCCCO3)cc1	i	i	i	i	i
CCOC(=O)C1(Cc2ccccc2)CCN(Cc2cccc3nccnc23)CC1	i	i	i	i	i
COc1ccc(S(=O)(=O)NC(C)C(=O)Nc2ccc3c(c2)OCO3)cc1OC (stereo unspecified)	i	i	i	i	i
CCOC(=O)C1(Cc2cccc(OC)c2)CCN(Cc2cccc(O)c2)CC1	i	i	i	i	-8*
Cc1cc(C)cc(NC(=S)N2CCN(c3ncc(C(F)(F)F)cc3Cl)CC2)c1	141*	i	i	i	i
COc1ccc(Cc2nc3ccc(C(=O)NC(C)c4cn(C)nc4C)cc3o2)cc1 (stereo unspecified)	i	i	i	i	i
NS(=O)(=O)c1ccc(NCc2ccccc2OCc2ccc(F)cc2)cc1	i	i	i	i	i
COc1cc(Nc2c3c(nc4ccccc24)CCC3)cc(OC)c1OC	i	i	i	i	i
CCC(NC(=S)NC1CCCCC1)c1ccc(C(C)C)cc1 (stereo unspecified)	i	i	i	i	i
O=C(Nc1sc2c(c1C(=O)NCCCO)CCCC2)c1ccccc1	i	i	i	i	i
CCCCCCc1cc2cc(-c3nnc(-c4ccccc4O)o3)c(=O)oc2cc1O	i	25*	i	i	i
CNC[C@@H](Cc1ccccc1)NC[C@@H](CC1CCCCC1)NCCCc1ccccc1	77*	i	i	i	i
N#Cc1cccc(Nc2c3c(nc4ccccc24)CCC3)c1	i	i	i	i	i
COC(=O)c1cc(N2CCN(C)CC2)nc2ccccc12	i	17*	i	i	i
CCOC(=O)CCSc1nnc(-c2cccnc2)n1-c1ccccc1OC	i	i	i	i	-8*
CCN1CCN(C(=O)c2cc(-c3ccc(Cl)s3)nc3ccccc23)CC1	i	18*	i	i	i
CCC(C)NC(C(=O)Nc1ccc(Cl)c([N+](=O)[O-])c1)c1ccccc1 (stereo unspecified)	i	i	i	i	-7*
Nc1nc(N2CCN(C(=O)c3ccco3)CC2)nc2ccc(Br)cc12	i	i	i	i	i
COc1ccccc1N1CCN(C(c2ccccn2)c2nnnn2C2CCCCC2)CC1 (stereo unspecified)	74*	i	i	i	i
O=C(c1cc(COc2ccc(F)cc2Cl)on1)N(CCO)Cc1cccs1	i	11*	i	i	i
SMILES	TRPC4 agonist	TRPC4 potent	TRPC6 inhibitor	TRPC6 activator	TRPC4 inh
CC1CC(C)CN(CCCNS(=O)(=O)c2cc(Br)cc3c2N(C(=O)C2CC2)CC3)C1 (stereo unspecified)	115*	i	i	i	i
O=C(NNC(=S)NC(=O)c1ccccc1Cl)c1cccc([N+](=O)[O-])c1	106*	i	i	i	i
CC(=O)c1ccc(NC(=O)CCC(=O)N2CC(C)Oc3ccc(C)cc32)cc1 (stereo unspecified)	i	i	i	i	i
CN(C)c1ccc(C(CNC(=O)Cc2cccc3ccccc23)N(C)C)cc1 (stereo unspecified)	77*	i	i	i	i
O=c1c2ccccc2oc2ccc(NCCCN3CCOCC3)cc12	i	i	i	i	i
Cn1c2ccccc2c(=O)c2c(=O)n(C3CCCCC3)c(-c3ccco3)nc21	116*	i	i	i	i
O=C(NCC1CCCO1)C1c2ccccc2C(=O)N1C1CCCCCCC1 (stereo unspecified)	i	i	i	i	i
Cc1ccccc1N(CC(=O)N/N=C/c1ccc(Cl)cc1)C(=O)c1ccccc1	i	i	i	i	i
OCCNCc1cccc(OCc2ccc(Cl)cc2)c1	i	i	i	i	i
COc1cccc(NC(=O)CSc2nc3ccccc3c(=O)n2CCCC(=O)NCC2CCCO2)c1 (stereo unspecified)	i	i	i	i	i
COc1cccc(OCc2cc(C(=O)NC(C)c3cnn(C)c3C)no2)c1 (stereo unspecified)	i	i	i	i	i
N/C(Cc1cccc2ccccc12)=N\OC(=O)c1cccs1	i	i	i	i	-6*
COc1ccccc1C(=O)NC(=O)COC(=O)c1cccc(C)c1O	i	i	i	i	i
O=C(NCC1CCCO1)c1cccc(S(=O)(=O)N2CCOCC2)c1 (stereo unspecified)	i	i	i	i	i
COc1ccccc1C(=O)Nc1ccccc1SC(=O)c1ccccc1OC	i	i	i	i	i
COc1cccc(-c2c(C#N)c(N)nc3c2c(C)nn3-c2ccccc2)c1O	i	15*	i	i	i
CCOc1cccc(CN(C)CC2CCCN(CCc3ccc(Cl)cc3)C2)c1O (stereo unspecified)	i	i	i	i	i
CC1CCCCC1NC(=O)c1cc2ccccc2o1 (stereo unspecified)	i	30*	i	i	i
CCN(CC)CCCNc1nc2cc(OC)c(OC)cc2c2nc(-c3ccccc3)nn12	i	i	i	i	i
CNC(=O)COc1coc(CN2CCN(c3ccc(F)cc3)CC2)cc1=O	i	i	i	i	i
CCOC(=O)C1CCN(C(c2ccccn2)c2c(C)[nH]c3ccccc23)CC1 (stereo unspecified)	i	i	-5.8*	i	i
CCCCOc1ccc(CN(CCO)CCO)cc1[N+](=O)[O-]	i	i	i	i	i
CC(=O)Nc1ccc(NC(=O)CSc2nnc(NC(=O)c3ccc(Br)o3)s2)cc1	i	i	i	i	i
CN(Cc1ccco1)C(=O)Cn1ncc2c([nH]c3ccccc32)c1=O	i	20*	i	i	i
Cc1c(OCC(=O)NC2CCN(Cc3ccccc3)CC2)ccc2c3c(c(=O)oc12)CCC3	i	11*	i	i	i
CCCC(=O)NC(c1ccccc1)c1ccc2cccnc2c1O (stereo unspecified)	i	i	-5.8*	i	i
CCN(Cc1ccncc1)C(=O)c1cc(COc2c(C)cccc2C)on1	i	i	i	i	i
